Assay results pooled from the literature.
Each line is one published result; the experiments were not run side by side.
KIT D816V: Mast/stem cell growth factor receptor Kit (KIT, Homo sapiens, UniProt P10721, D816V)
KIT V559D/V654A: Mast/stem cell growth factor receptor Kit (KIT, Homo sapiens, UniProt P10721, V559D/V654A)
KIT D816H: Mast/stem cell growth factor receptor Kit (KIT, Homo sapiens, UniProt P10721, D816H)
KIT V559D: Mast/stem cell growth factor receptor Kit (KIT, Homo sapiens, UniProt P10721, V559D)
KIT autoinhibited: Mast/stem cell growth factor receptor Kit, autoinhibited (KIT, Homo sapiens, UniProt P10721)
KIT T670I/V559D: Mast/stem cell growth factor receptor Kit (KIT, Homo sapiens, UniProt P10721, T670I/V559D)
KIT L576P: Mast/stem cell growth factor receptor Kit (KIT, Homo sapiens, UniProt P10721, L576P)

| SMILES | target | read-out | method | concentration | remaining binding [%] |
| --- | --- | --- | --- | --- | --- |
| CC(C)(C)c1ccc(-c2nc(CBr)nn2-c2cccc(O)c2)cc1 | KIT D816V | cell-free assay | competition with immobilised ligand | 10 µM | 95 |
| CC1CCCN1c1nccc(-c2cnn3ncccc23)n1 (stereo not drawn) | KIT V559D/V654A | binding |  | 1 µM | 100 |
| CCN1CCN(Cc2ccc(C(=O)Nc3ccc(C)c(Oc4ccc5c(c4)CC(=O)N5)c3)cc2C(F)(F)F)CC1 | KIT D816H | binding | competition with immobilised ligand | 1 µM | 100 |
| CNC(=O)Nc1ccc2c(c1)[C@@]1(CC2)OC(=O)N(CC(=O)N(Cc2ccc(F)cc2)[C@@H](C)C(F)(F)F)C1=O | KIT V559D | cell-free assay | competition with immobilised ligand | 1 µM | 100 |
| Cc1cnc(Nc2ccc(C(=O)N3CCC(N4CCCC4)CC3)cc2)nc1-c1cc2ccccc2s1 | KIT autoinhibited | binding | competition with immobilised ligand | 1 µM | 22 |
| C[C@H]1CCN(c2nccc(-c3cnn4ncccc34)n2)C1 | KIT D816V | binding |  | 1 µM | 100 |
| O=C(c1ccc(Nc2ncc(Cl)c(-c3ccc(Cl)s3)n2)cc1)N1CCC(N2CCCC2)CC1 | KIT D816H | binding | competition with immobilised ligand | 1 µM | 7.7 |
| CNC(=O)[C@@H]1CC[C@@H](n2c(-c3ccc4cnccc4c3)nc3ccc(C(=O)NCc4cccc(C(N)=O)c4)cc32)C1 | KIT T670I/V559D | binding | competition with immobilised ligand | 1 µM | 100 |
| CN(C)c1nccc(-c2cnn3ncccc23)n1 | KIT L576P | binding |  | 1 µM | 100 |
| Cc1nc(NC(=O)N2CCC[C@H]2C(N)=O)sc1-c1ccnc(C(C)(C)C(F)(F)F)c1 | KIT autoinhibited | binding | competition with immobilised ligand | 10 µM | 100 |
| COCCOc1nc(-c2ccc(Cl)nc2)nc2c1CN(C(=O)c1ncn3ccccc13)CC2 | KIT L576P | cell-free assay | competition with immobilised ligand | 0.1 µM | 100 |
| CN(C)c1ncc(F)c(-c2cnn3ncccc23)n1 | Mast/stem cell growth factor receptor Kit (KIT, Homo sapiens, UniProt P10721) | binding |  | 1 µM | 100 |
| Cc1noc([C@H]2C[C@@H](c3ccc(C(F)(F)F)cc3)CN(C(=O)N3CCS(=O)(=O)C3)C2)n1 | KIT D816V | cell-free assay | competition with immobilised ligand | 1 µM | 100 |
| N[C@@H]1CCN(c2nccc(-c3cnn4ncccc34)n2)C1 | KIT V559D | binding |  | 1 µM | 100 |
| O=C(Nc1c[nH]nc1C(=O)NC1CCNCC1)c1cc(F)cc(F)c1 | KIT D816V | binding | competition with immobilised ligand | 1 µM | 100 |
| O=S(=O)(NC1CCC(c2cc(F)ccc2F)(S(=O)(=O)c2ccc(Cl)cc2)CC1)C(F)(F)F (stereo not drawn) | KIT L576P | cell-free assay | competition with immobilised ligand | 1 µM | 100 |
| COc1cnc(Nc2cccc(S(N)(=O)=O)c2)nc1N1CCN(c2ccccc2)CC1 | KIT D816V | binding | competition with immobilised ligand | 1 µM | 92 |
| C[C@@H](c1cccc(C#N)c1)n1cc(Cl)cc(C(N)=O)c1=N | KIT V559D | cell-free assay | competition with immobilised ligand | 1 µM | 93 |
| O=C(NCCCN1CCOCC1)c1ccc(Nc2nccc(-c3cc4ccccc4s3)n2)cc1 | KIT V559D/V654A | binding | competition with immobilised ligand | 1 µM | 56 |
| C[C@@H](c1ccc(-n2cnc3c(N)ncnc32)cc1)N1CCc2nn(C)c(Cc3ccccc3)c2C1=O | KIT V559D | binding | competition with immobilised ligand | 0.1 µM | 32 |
| NS(=O)(=O)c1cc(NC(=O)C2(c3ccccc3Cl)CC2)ccc1Oc1cccc(Cl)c1 | KIT T670I/V559D | cell-free assay | competition with immobilised ligand | 1 µM | 85 |
| COc1ccnn2ncc(-c3ccnc(N(C)C)n3)c12 | KIT L576P | binding |  | 1 µM | 100 |
| NS(=O)(=O)c1cc(NC(=O)Cc2ccccc2)ccc1Oc1cccc(Cl)c1 | KIT L576P | cell-free assay | competition with immobilised ligand | 1 µM | 78 |
| CN(C)c1nccc(-c2cnc3ncccn23)n1 | KIT D816H | binding |  | 1 µM | 52 |
